In ChEMBL document CHEMBL1275468, “Plasmid-mediated qnrB2 and carbapenemase gene bla(KPC-2) carried on the same plasmid in carbapenem-resistant ciprofloxacin-susceptible Enterobacter cloacae isolates” (2008):
In brackets after ≈: the same amount, converted by molar mass.

Columns and labels:
Format in all cases: functional
Enterobacter cloacae [1] = assay: Antimicrobial activity against Enterobacter cloacae isolate 18 containing PFGE genetic clone A expressing qnrB2 and beta-lactamase KPC-2 and SHV-12 gene by Etest
Enterobacter cloacae [2] = assay: Antimicrobial activity against Enterobacter cloacae isolate 658 containing PFGE genetic clone B expressing qnrB2 and beta-lactamase KPC-2 and SHV-12 gene by Etest
Enterobacter cloacae [3] = assay: Antimicrobial activity against Enterobacter cloacae isolate 4469 containing PFGE genetic clone C expressing qnrB2 and beta-lactamase KPC-2 and SHV-12 gene by Etest
Escherichia coli [4] = assay: Antimicrobial activity against Escherichia coli T-625 harboring expressing qnrB2 and beta-lactamase KPC-2 and SHV-12 gene by Etest
Outline: (§1)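 MIC read by Etest. Strains are E. coli GeneHogs (recA1) transformants. Plasmid DNA from clinical E. cloacae isolates was introduced by electroporation. Transformants were selected on LB agar with 100 μg/ml ampicillin, then PCR-screened for blaKPC, blaSHV and qnr genes.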

Enterobacter cloacae [5] = assay: Antimicrobial activity against Enterobacter cloacae isolate 656 containing PFGE genetic clone A expressing beta-lactamase KPC-2 and SHV-12 gene by Etest
Enterobacter cloacae [6] = assay: Antimicrobial activity against Enterobacter cloacae isolate 1 containing PFGE genetic clone A expressing qnrB2 and beta-lactamase KPC-2 and SHV-12 gene by Etest
Enterobacter cloacae [7] = assay: Antimicrobial activity against Enterobacter cloacae isolate 625 containing PFGE genetic clone A expressing qnrB2 and beta-lactamase KPC-2 and SHV-12 gene by Etest
Escherichia coli [8] = assay: Antimicrobial activity against Escherichia coli GeneHogs by Etest
Outline: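 MIC read by Etest on the plasmid-free electroporation recipient, E. coli GeneHogs (recA1 mutant).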

Enterobacter cloacae [9] = assay: Antimicrobial activity against Enterobacter cloacae isolate 185 containing PFGE genetic clone A expressing qnrB2 aac(6')-Ib-cr and beta-lactamase KPC-2 and SHV-12 gene by Etest
Enterobacter cloacae [10] = assay: Antimicrobial activity against Enterobacter cloacae isolate 533 containing PFGE genetic clone A expressing qnrB2 and beta-lactamase KPC-2 and SHV-12 gene by Etest
Enterobacter cloacae [11] = assay: Antimicrobial activity against Enterobacter cloacae isolate 140 containing PFGE genetic clone A expressing beta-lactamase KPC-2 and SHV-12 gene by Etest
Enterobacter cloacae [12] = assay: Antimicrobial activity against Enterobacter cloacae isolate 151 containing PFGE genetic clone A expressing qnrB2 and beta-lactamase KPC-2 gene by Etest
Enterobacter cloacae [13] = assay: Antimicrobial activity against Enterobacter cloacae isolate 293 containing PFGE genetic clone A expressing qnrB2 and beta-lactamase KPC-2 and SHV-12 gene by Etest
Enterobacter cloacae [14] = assay: Antimicrobial activity against Enterobacter cloacae isolate 837 containing PFGE genetic clone B expressing qnrB2 and beta-lactamase KPC-2 and SHV-12 gene by Etest
Enterobacter cloacae [15] = assay: Antimicrobial activity against Enterobacter cloacae isolate 781 containing PFGE genetic clone B expressing qnrB2 and beta-lactamase KPC-2 and SHV-12 gene by Etest
Escherichia coli [16] = assay: Antimicrobial activity against Escherichia coli T-622 harboring expressing qnrB2 and beta-lactamase KPC-2 and SHV-12 gene by Etest; outline: as §1
Enterobacter cloacae [17] = assay: Antimicrobial activity against Enterobacter cloacae isolate 649 containing PFGE genetic clone B expressing qnrB2 and beta-lactamase KPC-2 and SHV-12 gene by Etest
Escherichia coli [18] = assay: Antimicrobial activity against Escherichia coli T-781 harboring expressing qnrB2 and beta-lactamase KPC-2 and SHV-12 gene by Etest; outline: as §1
Enterobacter cloacae [19] = assay: Antimicrobial activity against Enterobacter cloacae isolate 622 containing PFGE genetic clone A expressing qnrB2 and beta-lactamase KPC-2 and SHV-12 gene by Etest

| Compound | MIC (Enterobacter cloacae [1]) | MIC (Enterobacter cloacae [2]) | MIC (Enterobacter cloacae [3]) | MIC (Escherichia coli [4]) | MIC (Enterobacter cloacae [5]) | MIC (Enterobacter cloacae [6]) | MIC (Enterobacter cloacae [7]) | MIC (Escherichia coli [8]) | MIC (Enterobacter cloacae [9]) | MIC (Enterobacter cloacae [10]) | MIC (Enterobacter cloacae [11]) | MIC (Enterobacter cloacae [12]) | MIC (Enterobacter cloacae [13]) | MIC (Enterobacter cloacae [14]) | MIC (Enterobacter cloacae [15]) | MIC (Escherichia coli [16]) | MIC (Enterobacter cloacae [17]) | MIC (Escherichia coli [18]) | MIC (Enterobacter cloacae [19]) |
| --- | --- | --- | --- | --- | --- | --- | --- | --- | --- | --- | --- | --- | --- | --- | --- | --- | --- | --- | --- |
| C[C@@H](O)[C@H]1C(=O)N2C(C(=O)O)=C(S[C@@H]3CN[C@H](C(=O)N(C)C)C3)[C@H](C)[C@H]12 [MEROPENEM] | > 32 µg/mL | 24 µg/mL (≈ 62.6 µM) | 8 µg/mL (≈ 20.9 µM) | 3 µg/mL (≈ 7.82 µM) | 6 µg/mL (≈ 15.6 µM) | 2 µg/mL (≈ 5.22 µM) | 6 µg/mL (≈ 15.6 µM) | 0.016 µg/mL (≈ 0.0417 µM) | 24 µg/mL (≈ 62.6 µM) | 2 µg/mL (≈ 5.22 µM) | 4 µg/mL (≈ 10.4 µM) | > 32 µg/mL | 8 µg/mL (≈ 20.9 µM) | 6 µg/mL (≈ 15.6 µM) | > 32 µg/mL | 3 µg/mL (≈ 7.82 µM) | 4 µg/mL (≈ 10.4 µM) | 2 µg/mL (≈ 5.22 µM) | 8 µg/mL (≈ 20.9 µM) |
| NCC[C@H](O)C(=O)N[C@@H]1C[C@H](N)[C@@H](O[C@H]2O[C@H](CN)[C@@H](O)[C@H](O)[C@H]2O)[C@H](O)[C@H]1O[C@H]1O[C@H](CO)[C@@H](O)[C@H](N)[C@H]1O [AMIKACIN] | ≤ 2 µg/mL | ≤ 2 µg/mL | ≤ 2 µg/mL | ≤ 2 µg/mL | ≤ 2 µg/mL | ≤ 2 µg/mL | ≤ 2 µg/mL | ≤ 2 µg/mL | ≤ 2 µg/mL | ≤ 2 µg/mL | ≤ 2 µg/mL | ≤ 2 µg/mL | 16 µg/mL (≈ 27.3 µM) | 32 µg/mL (≈ 54.6 µM) | ≤ 2 µg/mL | ≤ 2 µg/mL | ≤ 2 µg/mL | ≤ 2 µg/mL | ≤ 2 µg/mL |
| C[C@H]1[C@H](NC(=O)/C(=N\OC(C)(C)C(=O)O)c2csc(N)n2)C(=O)N1S(=O)(=O)O [AZTREONAM] | – | – | – | ≥ 64 µg/mL | – | – | – | ≤ 1 µg/mL | – | – | – | – | – | – | – | ≥ 64 µg/mL | – | 32 µg/mL (≈ 73.5 µM) | – |
| GENTAMICIN | > 16 µg/mL | > 16 µg/mL | > 16 µg/mL | > 16 µg/mL | > 16 µg/mL | > 16 µg/mL | > 16 µg/mL | < 1 µg/mL | > 16 µg/mL | > 16 µg/mL | > 16 µg/mL | > 16 µg/mL | > 16 µg/mL | > 16 µg/mL | > 16 µg/mL | > 16 µg/mL | > 16 µg/mL | > 16 µg/mL | > 16 µg/mL |
| CC(C)(O/N=C(\C(=O)N[C@@H]1C(=O)N2C(C(=O)[O-])=C(C[n+]3ccccc3)CS[C@H]12)c1csc(N)n1)C(=O)O [CEFTAZIDIME] | ≥ 64 µg/mL | ≥ 64 µg/mL | ≥ 64 µg/mL | 32 µg/mL (≈ 58.5 µM) | ≥ 64 µg/mL | ≥ 64 µg/mL | ≥ 64 µg/mL | ≤ 1 µg/mL | ≥ 64 µg/mL | ≥ 64 µg/mL | ≥ 64 µg/mL | 16 µg/mL (≈ 29.3 µM) | ≥ 64 µg/mL | ≥ 64 µg/mL | ≥ 64 µg/mL | 32 µg/mL (≈ 58.5 µM) | ≥ 64 µg/mL | 32 µg/mL (≈ 58.5 µM) | ≥ 64 µg/mL |
| CCn1cc(C(=O)O)c(=O)c2ccc(C)nc21 [NALIDIXIC ACID] | 16 µg/mL (≈ 68.9 µM) | 16 µg/mL (≈ 68.9 µM) | 16 µg/mL (≈ 68.9 µM) | 4 µg/mL (≈ 17.2 µM) | 16 µg/mL (≈ 68.9 µM) | 16 µg/mL (≈ 68.9 µM) | 16 µg/mL (≈ 68.9 µM) | 2 µg/mL (≈ 8.61 µM) | 16 µg/mL (≈ 68.9 µM) | 16 µg/mL (≈ 68.9 µM) | 4 µg/mL (≈ 17.2 µM) | 16 µg/mL (≈ 68.9 µM) | 16 µg/mL (≈ 68.9 µM) | 16 µg/mL (≈ 68.9 µM) | 16 µg/mL (≈ 68.9 µM) | 2 µg/mL (≈ 8.61 µM) | 16 µg/mL (≈ 68.9 µM) | 2 µg/mL (≈ 8.61 µM) | 16 µg/mL (≈ 68.9 µM) |
| C[C@H]1COc2c(N3CCN(C)CC3)c(F)cc3c(=O)c(C(=O)O)cn1c23.C[C@H]1COc2c(N3CCN(C)CC3)c(F)cc3c(=O)c(C(=O)O)cn1c23.O [LEVOFLOXACIN] | 0.5 µg/mL | 1 µg/mL | 0.5 µg/mL | 0.094 µg/mL | 0.5 µg/mL | 0.38 µg/mL | 0.5 µg/mL | – | 0.5 µg/mL | 0.38 µg/mL | 0.094 µg/mL | 0.5 µg/mL | 0.75 µg/mL | 0.75 µg/mL | 0.5 µg/mL | 0.023 µg/mL | 0.75 µg/mL | 0.047 µg/mL | 0.5 µg/mL |
